Consider 1 molecule from ChEMBL document CHEMBL4145570, “Structures and Biological Evaluation of Monoterpenoid Glycosides from the Roots of Paeonia lactiflora” (J Nat Prod, 2018).

The source made the active and inactive calls. The rule behind the calls is not given here.

The subject of data set [1] is RAW264.7. In words: Antiinflammatory activity in mouse RAW264.7 cells assessed as inhibition of LPS-induced NO production at 60 uM relative to control. The class given is functional.
The test system of data set [2] is RAW264.7. In words: Antiinflammatory activity in mouse RAW264.7 cells assessed as inhibition of LPS-induced NO production at 20 uM relative to control. Type of data set: functional.
For data set [3], the system named is RAW264.7. In words: Antiinflammatory activity in mouse RAW264.7 cells assessed as inhibition of LPS-induced NO production. Type of data set: functional, cell-based. The method in brief: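 NO release measured in LPS-stimulated RAW264.7 macrophages alongside an unstimulated control group; IC50 derived; dexamethasone as positive control.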
For data set [4], the system named is RAW264.7. Description: Cytotoxicity against mouse RAW264.7 cells up to 100 uM. The class given is cell-based. The method in brief: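 Viability assessed in LPS-stimulated RAW264.7 macrophages during the NO-production assay, at concentrations up to 100 μM.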
For data set [5], the system named is RAW264.7. Description: Antiinflammatory activity in mouse RAW264.7 cells assessed as inhibition of LPS-induced NO production at 80 uM relative to control. Type of data set: functional.
The next data set relates to A549. In words: Cytotoxicity against human A549 cells assessed as decrease in cell viability at 10 uM after 24 hrs by MTT assay. The class given is functional, cell-based. (In general: Tetrazolium dyes change colour on reduction, which living cells bring about.)
The test system of another data set is BGC-823. Description: Cytotoxicity against human BGC823 cells assessed as decrease in cell viability at 10 uM after 24 hrs by MTT assay. The class given is functional, cell-based.
For data set [6], the system named is RAW264.7. In words: Antiinflammatory activity in mouse RAW264.7 cells assessed as inhibition of LPS-induced NO production at 10 uM relative to control. Type of data set: functional.
In the next data set the test system is Bel-7402. In words: Cytotoxicity against human Bel7402 cells assessed as decrease in cell viability at 10 uM after 24 hrs by MTT assay. The class given is functional, cell-based.
In a further data set the test system is Peritoneal macrophage. Description: Inhibition of LPS-induced TNFalpha secretion in C57BL6J mouse peritoneal macrophages at 10 uM after 24 hrs. The class given is functional, cell-based.
The test system of data set [7] is RAW264.7. Description: Antiinflammatory activity in mouse RAW264.7 cells assessed as inhibition of LPS-induced NO production at 40 uM relative to control. The class given is functional.
Another data set relates to HepG2. Description: Protection against acetaminophen-induced cell injury in human HepG2 cells at 10 uM after 24 hrs by MTT assay. Type of data set: functional, cell-based.
The test system of the next data set is A2780. In words: Cytotoxicity against human A2780 cells assessed as decrease in cell viability at 10 uM after 24 hrs by MTT assay. The class given is functional, cell-based.
The target in data set [8] is T1, Tyrosine-protein phosphatase non-receptor type 1 (Homo sapiens) (UniProt P18031).
T1 sequence (whole entry): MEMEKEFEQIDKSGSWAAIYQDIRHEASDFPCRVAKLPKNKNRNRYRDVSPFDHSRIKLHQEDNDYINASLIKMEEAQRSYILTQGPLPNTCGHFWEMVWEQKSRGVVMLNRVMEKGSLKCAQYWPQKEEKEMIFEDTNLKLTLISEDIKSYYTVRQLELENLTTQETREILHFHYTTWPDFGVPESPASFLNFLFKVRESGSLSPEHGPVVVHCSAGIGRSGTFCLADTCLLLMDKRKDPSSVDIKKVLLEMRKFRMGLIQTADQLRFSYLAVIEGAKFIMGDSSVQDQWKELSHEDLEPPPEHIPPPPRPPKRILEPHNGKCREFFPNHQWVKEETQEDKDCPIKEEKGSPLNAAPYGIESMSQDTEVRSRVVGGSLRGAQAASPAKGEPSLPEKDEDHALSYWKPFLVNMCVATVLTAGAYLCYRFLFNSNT
In words: Inhibition of PTP1B (unknown origin) at 10 uM.

The subject of another data set is HCT-8. In words: Cytotoxicity against human HCT8 cells assessed as decrease in cell viability at 10 uM after 24 hrs by MTT assay. Type of data set: functional, cell-based.

For `C=C[C@@](C)(O)CC/C=C(\C)C(=O)OC[C@H]1O[C@@H](O[C@]23CC4C2(COC(=O)c2ccccc2)[C@H]2O[C@]4(O)C[C@]3(C)O2)[C@H](O)[C@@H](O)[C@@H]1O`, the inhibition at 60 µM in the data set with RAW264.7 [1] stood at 38.1%. Moreover, the inhibition at 20 µM in the data set with RAW264.7 [2] was 22.6%. The IC50 in the data set on RAW264.7 [3] is more than 100 µM. Also, the Activity result in the data set on RAW264.7 [4] is “Non-Toxic”. In addition, in the data set on RAW264.7 [5], the inhibition at 80 µM came to 41.3%. For the same molecule, the result with A549, in the data set on BGC-823, in the data set with Bel-7402, in the data set with HepG2, with A2780 and in the data set with HCT-8 was inactive. Also, the inhibition at 10 µM with RAW264.7 [6] worked out at 9.85%. Further, the inhibition entry (in the data set on Peritoneal macrophage; in data set [8]) was “inactive” each time. For the same molecule, in the data set with RAW264.7 [7], the inhibition at 40 µM came to 28.1%.

Usually inhibition stands for the change of the read-out against control, counted positive when it falls. One may read the IC50 as the concentration needed to halve the response being measured.
